Experimental data from different studies.
Lines come from different studies, so protocols differ. pIC50: −log10 of the molar value.
Target: Prostaglandin G/H synthase 2 (PTGS2, Homo sapiens, UniProt P35354)
Observed: enzyme activity
Mode: inhibitor
Sequence (P35354 18-604, as in one of the studies): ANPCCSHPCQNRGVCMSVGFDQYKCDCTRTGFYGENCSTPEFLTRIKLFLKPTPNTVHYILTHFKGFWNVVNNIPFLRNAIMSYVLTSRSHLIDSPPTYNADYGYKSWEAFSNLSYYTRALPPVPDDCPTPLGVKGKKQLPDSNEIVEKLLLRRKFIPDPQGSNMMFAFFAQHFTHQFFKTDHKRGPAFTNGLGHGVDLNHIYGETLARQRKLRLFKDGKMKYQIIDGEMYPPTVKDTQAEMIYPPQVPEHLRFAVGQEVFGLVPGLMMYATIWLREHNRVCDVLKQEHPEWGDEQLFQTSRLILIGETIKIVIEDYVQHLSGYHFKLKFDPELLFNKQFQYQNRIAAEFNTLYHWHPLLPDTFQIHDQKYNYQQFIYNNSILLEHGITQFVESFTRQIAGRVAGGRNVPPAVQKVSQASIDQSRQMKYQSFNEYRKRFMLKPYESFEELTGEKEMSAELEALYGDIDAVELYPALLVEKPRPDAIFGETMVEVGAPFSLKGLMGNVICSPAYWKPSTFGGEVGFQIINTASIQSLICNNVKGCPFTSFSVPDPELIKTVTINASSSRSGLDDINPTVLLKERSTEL

Structure (SMILES) | technique | pIC50
COc1ccc(-c2nn(-c3ccc(S(C)(=O)=O)cc3)cc2C=N/N=c2\[nH]c(-c3ccc([N+](=O)[O-])cc3)cs2)cc1 | – | 5.05
O=c1cc(-c2ccc(O)c(O)c2)oc2cc(O)cc(O)c12 | – | 5.64
CS(=O)(=O)c1ccc(-n2cc(/C=N/N=c3\[nH]c(-c4ccc([N+](=O)[O-])cc4)cs3)c(-c3ccc(Br)cc3)n2)cc1 | – | 4.94
Cc1ccn2c(Nc3ccc(F)cc3)c(-c3ccc(S(C)(=O)=O)cc3)nc2c1 | – | 7.10
CS(=O)(=O)c1ccc(-n2cc(/C=N/N=c3\[nH]c(-c4ccc(Br)cc4)cs3)c(-c3ccc(Br)cc3)n2)cc1 | – | 5.23
O=C1Nc2ccccc2/C1=C/c1cn(-c2nc(N3CCCCC3)nc(N3CCOCC3)n2)c2ccccc12 | – | 7.10
CC(=O)c1cccc(N=Nc2c(C(=O)O)cc(O)c(O)c2O)c1 | – | 5.26
O=Cc1cn(-c2nc(N3CCCCC3)nc(N3CCCCC3)n2)c2ccccc12 | – | 5.15
O=C(O)/C=C/c1ccc(O)cc1 | – | < 4.00
O=C1/C(=C\c2cn(-c3nc(N4CCCC4)nc(N4CCOCC4)n3)c3ccccc23)c2ccccc2N1c1c(Cl)cccc1Cl | – | 5.40
Cc1ccc(Nc2c(-c3ccc(S(C)(=O)=O)cc3)nc3c(C)cccn23)cc1 | – | 7.15
CC1=NN(c2cccc(Cl)c2)C(=O)/C1=C\c1cn(-c2nc(N3CCCCC3)nc(N3CCCCC3)n2)c2ccccc12 | – | 7.00
CC(=O)c1ccc(N=Nc2c(C(=O)O)cc(O)c(O)c2O)cc1 | – | 5.21
O=C(O)c1ccc(O)cc1 | absorbance | 4.71
CC(C)Cc1ccc(-c2nn(-c3ccc(S(C)(=O)=O)cc3)cc2/C=N/N=c2\[nH]c(-c3ccc(Br)cc3)cs2)cc1 | – | 5.52
O=Cc1cn(-c2nc(Cl)nc(N3CCOCC3)n2)c2ccccc12 | – | 5.00
CCOC(=O)c1cc(O)c(O)c(O)c1 | – | 4.87

Structure (SMILES) | technique | pIC50
O=C1/C(=C\c2cn(-c3nc(N4CCOCC4)nc(N4CCOCC4)n3)c3ccccc23)c2ccccc2N1c1c(Cl)cccc1Cl | – | 6.40
COc1ccc(Nc2c(-c3ccc(S(C)(=O)=O)cc3)nc3c(C)cccn23)cc1 | – | 7.10
CCn1c(-c2nc3cc(C(=O)N4CCC[C@@H](N)C4)cc(OC)c3n2C)cc2cccnc21 | – | < 4.00
COc1ccc(Nc2c(-c3ccc(S(C)(=O)=O)cc3)nc3cc(C)ccn23)cc1 | – | 7.00
NS(=O)(=O)c1ccc(-c2ncc(Cl)cc2-c2nc3ccccc3s2)cc1 | absorbance | 6.68
COc1ccc(-c2cc(=O)c3c(O)cc(O[C@@H]4O[C@H](CO)[C@@H](O)[C@H](O)[C@H]4O)cc3o2)cc1O | absorbance | 6.01
O=c1oc2c(O)c(O)cc3c(=O)oc4c(O)c(O)cc1c4c23 | – | 5.34
Cc1cccc2nc(-c3ccc(S(C)(=O)=O)cc3)c(Nc3ccc(F)cc3)n12 | – | 7.10
CC(C)Cc1ccc(-c2nn(-c3ccc(S(C)(=O)=O)cc3)cc2/C=N/N=c2\[nH]c(-c3ccc([N+](=O)[O-])cc3)cs2)cc1 | – | 6.09
Cc1ccc(-c2nc3ccccc3s2)c(-c2ccc(S(C)(=O)=O)cc2)c1 | absorbance | 6.64
CS(=O)(=O)c1ccc(-c2nc3ccccn3c2Nc2ccc(Cl)cc2)cc1 | – | 7.15
CC1=NN(c2cccc(Cl)c2)C(=O)/C1=C\c1cn(-c2nc(Cl)nc(N3CCOCC3)n2)c2ccccc12 | – | 7.00
Cc1ccc(Nc2c(-c3ccc(S(C)(=O)=O)cc3)nc3cc(C)ccn23)cc1 | – | 7.15
O=Cc1cn(-c2nc(N3CCCCC3)nc(N3CCOCC3)n2)c2ccccc12 | – | 6.15
Cc1cccn2c(Nc3ccccc3)c(-c3ccc(S(C)(=O)=O)cc3)nc12 | – | 7.10
NS(=O)(=O)c1ccc(-c2ncccc2-c2nc3ccccc3s2)cc1 | absorbance | 6.16
